This is an account of results in ChEMBL document CHEMBL1146034, “Synthesis, DNA affinity, and antiprotozoal activity of linear dications: Terphenyl diamidines and analogues” (J Med Chem, 2006).

The source made the active and inactive calls. The calls are words filed in the database; no cut-off is given here. A value given as a limit tells only on which side of the number the result lay.

Data set [1] relates to Trypanosoma brucei rhodesiense. Description: Antiprotozoal activity against Trypanosoma brucei rhodesiense STIB900. Format: functional, organism-based. The essentials:
(§1)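 Run in vitro against T. b. rhodesiense strain STIB900 or P. falciparum strain K1. Values are from duplicate determinations.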

Data set [2] concerns Plasmodium falciparum. Description: Antiprotozoal activity against Plasmodium falciparum K1. Type of data set: functional, organism-based. The essentials: as §1
In data set [3] the test system is L6. The experiment in a line: Cytotoxicity against rat L6 cells. Type of data set: functional, cell-based.
The test system of data set [4] is Mus musculus. Description: Antiprotozoal activity in mouse infected with Trypanosoma brucei rhodesiense STIB900 measured as survival upto 60 days at 25 mg/kg, po. Format: functional, organism-based. Also on record: dose 25 mg/kg. The essentials:
(§2)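 Acute mouse model of T. b. rhodesiense STIB900 infection. Compound was given for 4 days, either intraperitoneally or orally, at the stated dose, with untreated infected controls. Read-outs were the number of mice alive and parasite-free at 60 days and the average days of survival.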

The subject of data set [5] is Mus musculus. The experiment in a line: Antiprotozoal activity in mouse infected with Trypanosoma brucei rhodesiense STIB900 measured as average days of survival at 25 mg/kg, po. Type of data set: functional. The essentials: (§3)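 Acute STIB900 mouse model. Dosing ran for 4 days, given ip or po. The read-out was average days of survival post infection. Mice surviving 60 days parasite-free were scored as cures. Untreated infected mice served as controls.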

The nature of data set [6]: Half life in B6C3F1 mouse liver microsome. Type of data set: ADME. Conditions: liver microsomes. The essentials: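 Pooled male B6C3F1 mouse liver microsomes (0.5 mg/mL protein) in 100 mM phosphate pH 7.4 with 5 mM MgCl2 and 0.5% DMSO, run in duplicate. After 3 min preincubation at 37 °C, 2 mM NADPH started the reaction. Acetonitrile quench at 0–30 min, then LC-MS/MS (positive MRM). t1/2 = 0.693/slope of ln % parent remaining versus time.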
A general note: Liver microsomes are a subcellular fraction often used to study metabolism.

The subject of data set [7] is Mus musculus. Description: Antiprotozoal activity in mouse infected with Trypanosoma brucei rhodesiense STIB900 measured as survival upto 60 days at 5 mg/kg, ip. Type of data set: functional, organism-based. Set-up: dose 5 mg/kg. The essentials: as §2
Data set [8] concerns Mus musculus. The experiment in a line: Antiprotozoal activity in mouse infected with Trypanosoma brucei rhodesiense STIB900 measured as average days of survival at 5 mg/kg, ip. Format: functional. Conditions: route intraperitoneal. The method, boiled down: as §3
Data set [9] relates to Mus musculus. The experiment in a line: Antiprotozoal activity in mouse infected with Trypanosoma brucei rhodesiense STIB900 measured as survival upto 60 days at 100 mg/kg, po. Format: functional, organism-based. Set-up: dose 100 mg/kg. The method, boiled down:
as §2

Data set [10] relates to Mus musculus. Description: Antiprotozoal activity in mouse infected with Trypanosoma brucei rhodesiense STIB900 measured as survival upto 60 days at 20 mg/kg, ip. Format: functional, organism-based. Set-up: dose 20 mg/kg. The method, boiled down:
as §2

The subject of data set [11] is Mus musculus. Description: Antiprotozoal activity in mouse infected with Trypanosoma brucei rhodesiense STIB900 measured as average days of survival at 20 mg/kg, ip. The following applies: route intraperitoneal. Format: functional. The method, boiled down:
as §3

The test system of data set [12] is Mus musculus. The experiment in a line: Antiprotozoal activity in mouse infected with Trypanosoma brucei rhodesiense STIB900 measured as average days of survival at 100 mg/kg, po. Type of data set: organism-based. Set-up: dose 100 mg/kg, route oral. The following applies: in vivo. The method, boiled down:
as §3

The IC50 is the concentration that gives 50% inhibition. By half-life is commonly meant how long it takes for the measured level to halve. High values mean slow loss, low ones fast loss. As for `CONC(=N)c1ccc(-c2ccc(-c3ccc(C(=N)NOC)cn3)cc2)nc1`, the IC50 in [1] was 82.9 µM; in [2] it was 1.2 µM; in data set [3], above 158 µM. The result in [4] was inactive. Moreover, the Survival in [5] amounted to 12 days. The molecule also came in with a half-life in [6] above 1.5 h.
Regarding `N=C(N)c1ccc(-c2ccc(-c3ccc(C(=N)N)cc3)c(C(F)(F)F)c2)cc1`, the concentration for half-maximal inhibition (IC50) in data set [1] stood at 0.048 µM; in data set [2], 0.015 µM; in data set [3], 9.4 µM. In addition, the result in data set [7] was inactive. For the same molecule, the Survival in data set [8] worked out at 17.25 days.
For the molecule `CONC(=N)c1ccc(-c2ccc(-c3ccc(C(=N)NOC)cc3)cc2)cc1`, the IC50 in [1] was 13.8 µM; in [2], 0.371 µM; in data set [3], 118 µM. Moreover, the result in data set [9] was inactive.
As for `N=C(N)c1ccc(-c2ccc(-c3ccc(C(=N)N)o3)cc2)cc1`, the IC50 in data set [1] turned out to be 0.005 µM; in data set [2] it was 0.001 µM; in data set [3] it was 56.1 µM. In [10], the outcome was inactive. The same molecule returned a Survival in data set [11] of 21.25 days.
As to `CO/N=C(\N)c1ccc(-c2ccc(-c3ccc(C(=N)NOC)cc3)cc2)o1`, the IC50 was 24 µM in [1], 1.6 µM in data set [2] and above 205 µM in data set [3]. Also, in data set [4], the outcome was inactive. Also, the Survival in data set [5] was 6.25 days.
On to `N=C(N)c1ccc(-c2ccc(-c3ccc(C(=N)N)cc3)c(F)c2)cc1`, for which the results for the IC50 in data set [1] and in [2] were 0.002 µM and 0.001 µM, respectively. In addition, the outcome in data set [7] was inactive. In data set [8], this molecule showed a Survival above 51.75 days.
On to `CONC(=N)c1ccc(-c2ccc(-c3ccc(C(=N)NOC)cc3)c(F)c2)cc1`, for which the IC50 in data set [1] was found to be 51.5 µM; in data set [2], 4.2 µM; in [3] it was 8.5 µM. Further, the result in [4] was inactive. Besides, in data set [5], the Survival worked out at 37.25 days. For the same molecule, the half-life in data set [6] was above 1.5 h.
With `N=C(N)c1ccc(-c2ccc(-c3ccc(C(=N)N)cc3)nc2)cc1`, the IC50 was determined as 0.002 µM in data set [1] and 0.01 µM in [2]. Further, the outcome in data set [10] was Active. For the same molecule, the results for the Survival in data set [11] and in data set [8] were above 60 days and above 42 days, respectively.
As to `N=C(N)c1ccc(-c2ccc(-c3ccc(C(=N)N)cc3)cc2)cc1`, the IC50 is 0.005 µM in [1] and 0.001 µM in data set [2]. Also, in data set [11], the Survival was above 47.75 days.
As to `CONC(=N)c1ccc(-c2ccc(-c3ccc(C(=N)NOC)cc3)c(C(F)(F)F)c2)cc1`, the results for the IC50 in data set [1], in data set [2] and in data set [3] were 36.9 µM, 3.8 µM and 42.2 µM, respectively. Further, the result in data set [4] was inactive. In addition, in data set [5], the Survival stood at 7.25 days.
As for `COc1cc(-c2ccc(C(=N)N)cc2)c(OC)cc1-c1ccc(C(=N)N)cc1`, the IC50 was 0.015 µM in [1], 0.037 µM in data set [2] and above 100 µM in data set [3]. In data set [8], the Survival is above 51.75 days.
For `CONC(=N)c1ccc(-c2cnc(-c3ccc(C(=N)NOC)cc3)nc2)cc1`, the IC50 was 49 µM in data set [1], 5.7 µM in data set [2] and above 177 µM in data set [3]. The outcome in data set [4] was inactive. In addition, the Survival in [5] is 12.5 days. The molecule also came in with a half-life in data set [6] above 1.5 h.
Take `N=C(N)c1ccc(OCCCCCOc2ccc(C(=N)N)cc2)cc1` [PENTAMIDINE]: the result in data set [10] was inactive. In data set [11], this molecule had a Survival above 42.75 days.
Regarding `N=C(N)c1ccc(-c2ccc(-c3ccc(C(=N)N)o3)cn2)cc1`, the IC50 in data set [1] was found to be 0.002 µM; in [2], 0.01 µM; in data set [3], 30.9 µM. For the same molecule, the results for the Survival in [11] and in data set [8] were above 53.5 days and above 41.75 days, respectively.
Regarding `CO/N=C(/N)c1ccc(-c2ccc(-c3ccc(C(=N)NOC)cc3)nc2)cc1`, the 50% inhibitory concentration (IC50) was 34.7 µM in data set [1], 3.2 µM in data set [2] and above 166 µM in data set [3]. Besides, in data set [4], the result was inactive. Further, the Survival in [5] is above 42.75 days. Also, the half-life in data set [6] turned out to be 0.917 h.
In the case of `N=C(NO)c1ccc(-c2ccc(-c3ccc(/C(N)=N\O)cc3)nc2)cc1`, the IC50 in data set [1] was 9.3 µM; in data set [2], 7.6 µM; in [3], above 184 µM. The same molecule had a Survival in data set [12] above 35.75 days.
With `N=C(N)c1ccc(-c2ccc(-c3ccc(C(=N)N)cc3)o2)cc1` [FURAMIDINE], the result in [10] and in data set [7] was inactive. In addition, the Survival in [11] was above 52.5 days; in [8], 35.5 days.
As to `N=C(N)c1ccc(-c2ccc(-c3ccc(C(=N)N)cn3)cc2)nc1`, the figures for the concentration for half-maximal inhibition (IC50) in [1] and in data set [2] were 0.047 µM and 0.01 µM, respectively. The Survival in data set [8] is above 60 days.
In the case of `N=C(NO)c1ccc(-c2ccc(-c3ccc(/C(N)=N\O)cc3)cc2F)cc1`, the IC50 in data set [2] was determined as 0.925 µM; in data set [3], 29.1 µM. The result in data set [4] was inactive. Further, the Survival in data set [5] came out at 22.25 days.
As for `N=C(NO)c1ccc(-c2ccc(-c3ccc(/C(N)=N\O)cc3)cc2C(F)(F)F)cc1`, the figures for the IC50 in [1], in data set [2] and in data set [3] were 29.9 µM, 3.1 µM and 13.3 µM, respectively. For the same molecule, in data set [4], the outcome was inactive. This molecule gave a Survival in data set [5] of 9 days.
In the case of `CON=C(N)c1ccc(-c2ccc(-c3ccc(C(N)=NOC)cc3)cc2)cc1`, in data set [12], the Survival came out at 20.75 days. This molecule also had a half-life in data set [6] above 1.5 h.
Regarding `N=C(NO)c1ccc(-c2ccc(-c3ccc(/C(N)=N/O)cc3)cc2)o1`, the IC50 in [1] was determined as 67 µM; in [2], 6.6 µM. Further, the result in [4] was inactive. The molecule further returned a Survival in data set [5] of 16 days.
For `N=C(N)c1ccc(-c2cnc(-c3ccc(C(=N)N)cc3)nc2)cc1`, in data set [2], it took 0.0005 µM to reach half-maximal inhibition (IC50). The outcome in data set [7] was inactive. The molecule further displayed a Survival in [8] of 23.5 days.
Turning to `N=C(NO)c1ccc(-c2ccc(-c3ccc(/C(N)=N\O)cc3)cc2)cc1`, the figures for the IC50 in data set [1], in data set [2] and in data set [3] were 22.8 µM, above 11.8 µM and above 211 µM, respectively. In addition, the result in data set [9] was inactive. In data set [12], the Survival was found to be 24.75 days.
As to `CONC(=N)c1ccc(-c2ccc(-c3ccc(C(=N)NOC)cc3)o2)cc1` [PAFURAMIDINE], the Survival in data set [5] is above 60 days. In [6], the half-life is below 0.25 h.
